Screens deposited in PubChem BioAssay by Broad Institute.
Compounds with a hit are over-represented: about 3% of the library has one in this group of screens.
Casp6 inh: inhibitors of human caspase-6 | purified caspase-6, Z-VEID-R110 cleavage fluorescence | inhibition, % at 12.5 µM | P55212 | 0.53% of 350,000 active;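 active = mean inhibition across replicates at least about 35%, with every replicate also reaching that limit, limit read from the data; inconclusive = only one of the two criteria met; inactive = neither criterion met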;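 note: 0% = median of neutral control wells and 100% = no fluorescence left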
MITF act: activators of MITF-driven TRPM1 promoter activity in SK-MEL-5 cells; activation, % at 12.5 µM; 0.75% of 300,000 active; SK-MEL-5 TRPM1-promoter luciferase, 24 h; % of positive control, neutral wells = 0;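 active = mean activation of at least 80% with every replicate also reaching 80%; inconclusive = mean reaches 80% but some replicate falls short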;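 note: 0% = neutral control wells and 100% = parthenolide positive control wells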
Wnt bcat act: activates Wnt/beta-catenin signaling in a reporter cell assay. 1.2% of 300,000 active. activator, plate reader. activation, % at 9.35 µM. AID 743398; in the data active = activation above about 30%, passing the limit was not always enough; inconclusive = no clear call, values can overlap the other calls;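 note: 0% = neutral control wells and 100% = positive control wells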
Xi reactivation: X-chromosome reactivation activator; 0.055% of 360,000 active; activation, % at 7.58 µM; XiGFP mouse fibroblasts, % GFP-positive cells imaging, 3 d; cells co-treated with 5-aza-dC sensitizer; scaled so ellipticine positive control = 100%;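 active = mean normalized replicate activation at least 10% and every replicate at or above 10%; inconclusive = only one of the two criteria met; inactive = mean below 10% and not all replicates reach 10%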;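 note: 0% = median of on-plate neutral control wells and 100% = ellipticine 6 µM median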
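material = 68-5-11 XiGFP fibroblast line | medium = DMEM plus 5-aza-dC sensitizer | schedule = 3 days compound exposure | benchmarks = positive control ellipticine, 6 µM final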
esBAF inh: inhibitors of esBAF chromatin remodeling in mouse ES cells; Bmi1-luciferase knock-in reporter, 24 h; 100% = twice the neutral-well signal; reporter increase, % at 12.5 µM; 2% of 350,000 active; AID 602393; in the data active = activation above about 40%; inconclusive = no clear call, values can overlap the other calls;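 note: 0% = median of the plate's neutral control wells and 100% = double that signal; a rise in the Bmi1 reporter signal indicates esBAF inhibition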
NSD2 HMT inh: NSD2 (human) methyltransferase inhibition. NSD2 peptide methylation, AlphaScreen, 120 min. inhibition, % at 12.5 µM. 0.54% of 310,000 active. AID 743445; in the data active = inhibition above about 50%
Target sequence (O96028 whole entry, looked up): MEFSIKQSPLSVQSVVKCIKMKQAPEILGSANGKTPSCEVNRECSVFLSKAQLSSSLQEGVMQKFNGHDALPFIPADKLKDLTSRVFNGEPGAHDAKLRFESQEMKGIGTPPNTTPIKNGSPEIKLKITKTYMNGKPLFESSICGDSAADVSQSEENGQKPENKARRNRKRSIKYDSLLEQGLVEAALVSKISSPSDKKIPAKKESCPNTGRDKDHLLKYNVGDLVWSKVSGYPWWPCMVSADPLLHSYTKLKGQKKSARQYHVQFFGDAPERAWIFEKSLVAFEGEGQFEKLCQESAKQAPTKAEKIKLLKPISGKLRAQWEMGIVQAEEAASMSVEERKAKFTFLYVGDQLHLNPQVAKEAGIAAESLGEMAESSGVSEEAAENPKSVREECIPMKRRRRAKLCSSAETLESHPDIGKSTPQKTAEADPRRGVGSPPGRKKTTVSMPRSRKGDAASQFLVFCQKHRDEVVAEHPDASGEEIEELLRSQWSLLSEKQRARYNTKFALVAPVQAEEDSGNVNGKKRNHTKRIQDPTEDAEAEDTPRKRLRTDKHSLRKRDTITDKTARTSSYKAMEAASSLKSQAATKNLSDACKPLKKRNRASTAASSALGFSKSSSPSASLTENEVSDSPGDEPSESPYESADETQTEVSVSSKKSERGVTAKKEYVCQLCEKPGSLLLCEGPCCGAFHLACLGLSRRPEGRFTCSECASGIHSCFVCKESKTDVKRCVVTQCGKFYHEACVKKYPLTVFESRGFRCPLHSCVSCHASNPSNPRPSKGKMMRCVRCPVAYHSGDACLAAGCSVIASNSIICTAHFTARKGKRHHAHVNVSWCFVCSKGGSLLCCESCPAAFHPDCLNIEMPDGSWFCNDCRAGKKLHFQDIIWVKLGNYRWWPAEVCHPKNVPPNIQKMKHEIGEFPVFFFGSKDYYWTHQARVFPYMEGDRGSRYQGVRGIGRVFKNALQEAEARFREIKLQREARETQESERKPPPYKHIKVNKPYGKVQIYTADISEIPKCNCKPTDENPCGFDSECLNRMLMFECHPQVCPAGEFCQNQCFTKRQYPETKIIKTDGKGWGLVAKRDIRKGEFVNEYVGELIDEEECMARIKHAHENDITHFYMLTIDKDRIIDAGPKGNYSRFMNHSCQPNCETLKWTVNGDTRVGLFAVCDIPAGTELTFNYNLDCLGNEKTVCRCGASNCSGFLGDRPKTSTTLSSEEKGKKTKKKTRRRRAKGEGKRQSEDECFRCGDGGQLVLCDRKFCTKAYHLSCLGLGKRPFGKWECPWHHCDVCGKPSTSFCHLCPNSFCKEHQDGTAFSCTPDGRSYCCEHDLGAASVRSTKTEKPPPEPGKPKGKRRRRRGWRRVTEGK
* hit, by the source's call; u = inconclusive; x = not tested or not shown.

SMILES | Casp6 inh | MITF act | Wnt bcat act | Xi reactivation | esBAF inh | NSD2 HMT inh
COc1cccc(/C=C2\CCC(C3CCCC3)C2=O)c1OC (stereo not drawn) | 1 | 75 | 30 | 0 | 67* | 1
C[C@H](CO)N1C[C@H](C)[C@@H](CN(C)Cc2ccc(Cl)c(Cl)c2)Oc2ccc(NS(=O)(=O)c3ccc(F)cc3)cc2CC1=O | x | x | x | 0 | 11 | x
O=C(CCCN1CCC(C(=O)c2ccc(F)cc2)CC1)c1ccc(F)cc1 | 0 | -1 | 1 | 0 | -2 | 0
N#Cc1ccc(C#Cc2ccc3oc4ccccc4c(=O)c3c2)cc1 | -3 | 3 | 0 | 0 | -2 | x
COc1cccc(/C=N/Nc2c(Cl)cncc2Cl)c1O | -2 | 113* | 12 | 0 | u | -1
COc1ccc(CCNC(=O)C2CCN(S(=O)(=O)c3ccc(OC)c(OC)c3)CC2)cc1OC | 3 | -2 | 0 | 0 | 6 | -3
CCOc1ccc(CCNC(=O)C2CC=CCC2C(=O)OC(C)C)cc1OCC (stereo not drawn) | x | -9 | -2 | 0 | 0 | 1
O=C(NCC[C@H]1CC[C@@H](NC(=O)c2ccc3c(c2)OCO3)[C@H](CO)O1)Nc1cc(F)ccc1F | -3 | x | x | 0 | 1 | x
CCNc1nc(NCC)n2c(SCC(=O)Nc3ccc(C)c(C)c3)nnc2n1 | 37* | 2 | -4 | 0 | -5 | -3
Cn1c(=NC(=O)COc2ccccc2)sc2cccc(F)c21 | -1 | 63 | -2 | 0 | 57* | 2
COc1ccc(N2CCN(C(=O)c3ccc(-c4nc5ccccc5s4)o3)CC2)cc1 | -1 | 20 | 4 | 0 | 43* | -4
O=C1CSc2ccc(C(=O)NCCC3=CCCCC3)cc2N1 | x | 30 | 19 | x | 50* | -5
Cc1cc(C)c(OCC(=O)Nc2cccc(O)c2)cc1C | x | u | x | x | 55* | -2
CCOc1ccc(NC(=O)NC2CCCCCCC2)cc1 | 1 | 77 | 0 | 1 | 59* | 0
CCCCn1cnc2c(SCc3ccccc3)nc(N)nc21 | 1 | 45 | 14 | 0 | 50* | -1
Cc1cc(C=C(C#N)C#N)c(C)n1-c1ccccc1 | x | 44 | x | x | 46* | -3
O=C(NCc1cccs1)Nc1cccc(Cl)c1 | x | 42 | x | x | 59* | 0
CCOC(=O)C1(Cc2cccc(OC)c2)CCCN(C(=O)c2cc(C)on2)C1 (stereo not drawn) | 1 | 31 | 12 | 0 | 48* | 0
CCC(C)NC(=O)c1cc2cc3ccc(OC)cc3nc2o1 (stereo not drawn) | 0 | 89* | 14 | 0 | 55* | -2
O=C(Nc1ccc2oc(-c3ccc(Cl)c(Cl)c3)nc2c1)c1ncn[nH]1 | x | 55 | 42* | x | 52* | -11
C[C@H]1CC=CC[C@@H](c2ccccc2)NC(=O)[C@H](Cc2ccccc2)N(C)C(=O)c2ccccc2O1 (mixture of isomers) | x | x | x | 0 | x | x
O=C(O)C1CCN(C(=O)CSc2nc3ccccc3s2)CC1 | 2 | 6 | -1 | 0 | -11 | -2
Cc1ccccc1OCCCn1c(=O)sc2ccccc21 | x | 72 | x | x | 54* | -7
O=C(COC(=O)c1ccc(S(=O)(=O)NCc2ccco2)cc1)Nc1ccc(Cl)cn1 | 46* | 3 | -2 | 0 | x | 1
NC(=O)c1c(NC(=O)c2ccccc2)sc2c1CCN(Cc1ccccc1)C2 | 0 | 4 | 8 | 44* | 25 | x
SMILES | Casp6 inh | MITF act | Wnt bcat act | Xi reactivation | esBAF inh | NSD2 HMT inh
CN(C)C(=S)Nc1ccc2c(c1)OCO2 | 6 | 9 | 2 | 0 | x | 2
CSc1nsc(N/N=C/c2ccc3c(c2)OCO3)c1C#N | 4 | 92* | 22 | 0 | x | -3
Fc1ccc(Nc2nc(-c3cccnc3)cs2)cc1 | -3 | 68 | 25 | x | x | 0
O=C(Nc1ccc(Cl)cc1)c1ccc2nsnc2c1 | -3 | 67 | -1 | 0 | 109* | -3
Cc1nn(-c2nc3ccccc3s2)c(N)c1-c1ccccc1 | -7 | u | u | x | 95* | -1
COc1ccc(-c2cn(CC[C@H]3CC[C@H](NC(=O)Cc4ccccn4)[C@@H](CO)O3)nn2)cc1 | 1 | x | x | 0 | 4 | x
Brc1ccc(-c2nnc(-c3cccnc3)o2)cc1 | -1 | u | u | 0 | x | -3
COCC(=O)N1CC2(CCN(Cc3cncnc3)CC2)c2c(n(C)c3cc(OC)ccc23)[C@@H]1CO | x | x | x | 0 | x | x
CCOc1nc(C)ccc1-c1noc(-c2ccccn2)n1 | x | 42 | x | x | 11 | -3
OC[C@@H]1[C@@H](c2ccccc2)C2(CN(CC3CC3)C2)N1Cc1ccc(F)cc1 | 0 | x | x | 1 | x | x
COCC#Cc1ccc(CC[C@H]2O[C@H]3CC[C@H](CO)O[C@H]3C[C@H]2NC(=O)Nc2c(C)noc2C)cc1 | -3 | x | x | x | x | x
COc1cccc(NC(=O)N[C@@H]2C=C[C@H](CC(=O)Nc3ccc(-c4ccccc4)cc3)O[C@@H]2CO)c1 | 1 | x | x | 0 | x | x
C[C@@H]1CN([C@H](C)CO)C(=O)c2cc(N(C)C)ccc2O[C@@H](C)CCCCO[C@@H]1CN(C)Cc1ccc(C(=O)Nc2ccccc2N)cc1 | x | x | x | 0 | x | x
CCCC1(C)Nc2ccccc2-c2nc3ccccc3n21 (stereo not drawn) | x | 77 | x | x | 67* | -6
CC(=O)Nc1ccc(NC(=O)COc2ccc(Cl)cc2Cl)cc1 | -1 | x | 1 | 0 | 22 | -6
Brc1ccc(-c2noc(COc3ccc4c(c3)CCC4)n2)o1 | 1 | x | 1 | 0 | -5 | x
CO[C@H]1CN(C)C(=O)c2cc(NC(=O)Nc3ccccc3)ccc2OC[C@H](C)N(C(=O)CN(C)C)C[C@H]1C | 0 | x | x | 0 | 2 | x
CCCc1cc2c(=O)c(-c3ccc4c(c3)OCCO4)coc2cc1OC(=O)c1ccco1 | x | 84* | x | x | 81* | -3
CCOC(=O)c1cnc(SCc2ccc(C)cc2)nc1N | x | 74 | x | x | 61* | 1
c1ccc(-n2ncc3c(NCc4ccco4)ncnc32)cc1 | x | 35 | u | x | 57* | 13
Cc1nn(C)c(C)c1/C=C/C(=O)c1cccs1 | x | x | 39* | x | 19 | 3
Cn1c(SCC(=O)c2ccccc2)nnc1-c1ccccn1 | -1 | x | 57* | 0 | 36 | -3
O=S(=O)(Nc1nc2ccccc2nc1N1CCc2ccccc2C1)c1ccc(Cl)cc1 | x | 6 | 41* | 0 | x | 2
Cc1cc(-c2nc3cc(F)ccc3s2)ccc1N | -1 | 8 | 60* | 0 | x | 5
Cc1ccc(-c2cc(C(=O)NC3=NCCS3)c3ccccc3n2)cc1C | x | 45 | 40* | 0 | x | -2
CO[C@H]1CN(C)C(=O)c2ccc(NC(=O)Nc3c(C)noc3C)cc2OC[C@H](C)N(C)C[C@H]1C | 2 | x | x | 0 | -4 | x
O=[N+]([O-])c1cccnc1NCCc1ccccc1 | 0 | 38 | 3 | 0 | 73* | 1
Cc1nn(C)cc1/C=C/C(=O)c1cccs1 | x | x | 90* | x | 65* | 0
COc1cc2c(cc1OC)CN(C(=O)c1cc(COc3ccccc3SC)on1)CC2 | -3 | x | 7 | 0 | 19 | 8
